SUMO1 PPI mod: modulators of human SUMO1-mediated protein-protein interactions | P63165 | SUMO1 binding to a labelled peptide, TR-FRET, 1 h | inhibition, % at 20 µM | actives 0.33% (n = 360,000) | AID 602429; in the data active means inhibition above about 37%
CSN deneddyl inh: blocks human CSN-mediated cullin deneddylation. Purified CSN, SCF-Nedd8-OG deneddylation, fluorescence polarization. inhibition, % at 12.5 µM. actives 0.38% (n = 360,000). AID 651999;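 active means pattern-corrected inhibition above about 35%, with an unprinted fluorescence ratio check between 0.5 and 1.5, limit read from the data, passing the limit was not always enough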;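 further: 0% = enzyme with substrate and 100% = substrate without enzyme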
Target sequence (Q92905 whole entry, looked up, one chain of several): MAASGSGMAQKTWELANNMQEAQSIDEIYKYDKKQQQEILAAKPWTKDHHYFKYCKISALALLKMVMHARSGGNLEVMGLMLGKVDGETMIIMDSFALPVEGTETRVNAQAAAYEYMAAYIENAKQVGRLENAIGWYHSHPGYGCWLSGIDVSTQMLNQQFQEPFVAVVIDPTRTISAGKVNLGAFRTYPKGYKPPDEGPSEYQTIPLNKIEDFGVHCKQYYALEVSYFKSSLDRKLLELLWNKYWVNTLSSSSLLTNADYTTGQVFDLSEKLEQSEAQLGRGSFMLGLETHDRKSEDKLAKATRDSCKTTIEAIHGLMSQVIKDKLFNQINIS
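Test system: Human Csn5 produced in HEK293T cells | Compound: 12.5 µM single point | Times: 90 min, room temperature | Signal: Fluorescence polarization readout | Read-out basis: % inhibition of substrate cleavage by Csn5 | Controls: no-enzyme wells high, enzyme-with-substrate wells low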
MT1-MMP act inh: MT1-MMP (human) activation inhibition. AID 651647. P50281. GFP/RFP ratio change, % at 20 µM. actives 0.061% (n = 360,000). HT1080 RFP-PRO-GFP cells, GFP/RFP ratio fluorescence, overnight; percent of plate control window, DMSO zero;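 active means GFP/RFP ratio change of at least 30% with cell ATP level not reduced by more than half and red fluorescence within 50% of control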
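Assay system: HT1080 RFP-PRO-GFP cells | Dosing: 20 µM single dose, 1% DMSO | Incubation: Cells overnight before dosing, compound overnight, 37 °C, 5% CO2 | Evaluation: GFP/RFP fluorescence ratio | Control set: DMSO-only wells and HT1080 RFP-L50D-GFP cell wells as references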
SKN-1 block: C. elegans SKN-1 inhibition. C. elegans VP596 Pgst-4::GFP/RFP ratio, acrylamide-induced, 24 h. inhibition, % at 21.8 µM. actives 0.49% (n = 360,000). AID 624304;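 active means interference check ratio from 0.5 to 1.5 plus GFP to RFP signal ratio inhibition reaching or exceeding a fixed threshold, cut at about 30% in these data, passing the limit was not always enough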
Rpn11 block: blocks the human proteasome subunit Rpn11; actives 0.59% (n = 360,000); AID 588493; inhibition, % at 20 µM; human 26S proteasome, Ub4-pepOG fluorescence polarization; 20S core pre-blocked with epoxomicin; O00487;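 active means inhibition at 20 µM, scaled to each plate's controls, above about 33%, limit read from the data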
Target sequence (O00487 whole entry, looked up): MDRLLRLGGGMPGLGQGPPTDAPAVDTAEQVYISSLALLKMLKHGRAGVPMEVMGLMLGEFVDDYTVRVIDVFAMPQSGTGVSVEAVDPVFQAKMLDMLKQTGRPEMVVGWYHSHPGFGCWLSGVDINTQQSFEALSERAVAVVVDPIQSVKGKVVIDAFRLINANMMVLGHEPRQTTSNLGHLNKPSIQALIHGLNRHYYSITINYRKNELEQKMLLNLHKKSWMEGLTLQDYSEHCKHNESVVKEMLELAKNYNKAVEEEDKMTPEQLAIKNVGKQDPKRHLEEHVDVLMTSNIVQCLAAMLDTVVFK
DNMT1 block: inhibitors of human DNMT1; DNMT1 molecular beacon, Hinp1I cleavage, fluorescence; inhibition (reported as % activation of signal), % at 10 µM; actives 0.83% (n = 360,000); P26358; in the data active means inhibition above about 50%
MT1-MMP conf: validation of inhibitors of human MT1-MMP activation; AID 652235; HT1080 RFP-PRO-GFP cells, GFP and RFP fluorescence ratio, overnight; shares compounds with MT1-MMP act inh; inhibition, % at 20 µM; actives 10% (n = 200);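 active means inhibition of at least 50% in the primary cell screen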
Active calls of the source: *; nt = no result shown. This is a sample that favours compounds with a hit; in the whole collection about 2.3% have one here.

SMILES | SUMO1 PPI mod | CSN deneddyl inh | MT1-MMP act inh | SKN-1 block | Rpn11 block | DNMT1 block | MT1-MMP conf
Cc1ccc(-c2ccc(S(=O)(=O)N3CCCC3)cc2)cc1 | 0.8 | 6.8 | 1.5 | 8.0 | -0.3 | 11.9 | nt
CC1CCN(C(=O)c2ccc3c(c2NCCO)C(=O)c2ccccc2C3=O)CC1 | -27.2 | -10.9 | 30.6* | 11.2 | -2.3 | -6.2 | 28.3
CSC1=NSC2=NC(=O)/C(=C\c3cccs3)C(=N)N12 | -10.6 | 2.2 | 35.2* | 7.5 | -5.6 | 1.5 | 29.5
N#Cc1ccc(NC(=O)CSc2nc3[nH]c(=O)cc(O)c3s2)cc1 | 10.4 | 0.8 | -2.6 | -14.5 | 8.1 | -4.4 | nt
Oc1cc(O)c(CN2CCOCC2)cc1CN1CCOCC1 | 5.3 | 2.5 | 3.1 | 8.0 | -2.3 | 1.8 | nt
CN1/C(=C\C(=O)COC(=O)CNC(=O)c2ccccc2F)C(C)(C)c2ccccc21 | 2.0 | -5.8 | 5.4 | 11.2 | -1.4 | -3.0 | nt
C=C1C[C@@H]2C[C@@H]2CN(S(=O)(=O)c2ccc(C)cc2)[C@@H]1COCc1ccccc1 | 6.5 | 2.6 | -2.8 | 22.3 | nt | nt | nt
CNc1ccccc1C(C)(C)c1cc(-c2ccco2)n[nH]1 | -7.9 | 7.3 | 33.9* | 13.0 | 7.5 | -9.2 | 7.8
Cc1ccccc1N1CC(=O)N(c2ccccc2C)CC1=O | 0.4 | -7.3 | 36.2* | 23.7 | -3.7 | -1.1 | 13.4
Cc1[nH]n(-c2ccccc2)c(=O)c1N=Nc1nccs1 | -64.0 | 3.9 | 32.4* | 29.2 | 10.8 | -14.1 | 27.5
Cc1cc(CC(C)C)n(-c2nc3ccccc3c(=O)n2OCC(=O)N(C)C)n1 | -1.1 | -4.7 | 0.2 | 9.6 | -4.8 | -0.9 | nt
COc1ccc(C)cc1N=Nc1ccc(O)c2ncccc12 | -21.6 | -3.5 | 30.6* | 3.9 | 25.8 | 6.9 | 33.9
Cc1c(C(=O)OCC(=O)NCC2CCCO2)oc2ccccc12 (stereo not drawn) | -0.8 | 1.3 | 33.2* | 3.3 | -3.3 | -0.6 | 3.0
Cc1ccccc1S(=O)(=O)c1c(C)cc(C)n(CC(C)C)c1=O | 1.3 | -1.9 | -7.7 | -8.4 | 0.9 | -0.5 | nt
CCOC(=O)C1=C(C)N=c2s/c(=C\c3ccc(OC(C)=O)c(OCC)c3)c(=O)n2C1/C=C/c1ccccc1 (stereo not drawn) | 0.2 | 7.8 | 42.2* | 32.6 | 16.4 | -4.8 | -17.2
COc1cc(-c2cc(=O)c3c(O)c(OC)c(OC)cc3o2)cc(OC)c1O | -2.1 | -1.1 | 31.2* | 8.2 | -12.2 | -1.4 | 35.3
CCN1C(=O)/C(=C2\C=Cc3ccccc3N2CC)SC1=S | -23.9 | 7.3 | 99.1* | 21.3 | 0.3 | -0.3 | 42.6
COc1cc(NS(=O)(=O)c2ccc(C)cc2)c2c(c1N)C(=O)c1ccccc1C2=O | -3.3 | 0.5 | 47.2* | 36.5* | -14.0 | 5.8 | 21.9
O=C(/C=C/c1ccccn1)c1cc(Cl)cc(Cl)c1O | 17.7 | 6.9 | -3.1 | 15.4 | 9.3 | -0.4 | nt
CCn1c2ccccc2nc2cc3c(cc21)c(Cl)c(=O)c1ccccc13 | 20.6 | 7.2 | 35.7* | 9.7 | -22.9 | 61.3* | -2.2
O=C1[C@@H](c2ccccc2)CC[C@@H]2C=CC[C@H]3CCN1[C@@H]32 | -0.2 | 2.6 | 0.8 | 11.8 | nt | nt | nt
O=[N+]([O-])c1cc(Br)c(O)c(C=Nc2ccc(N3CCOCC3)cc2)c1 | -9.5 | -1.2 | 40.5* | 3.7 | 13.1 | -3.2 | 3.9
Cc1ccccc1S(=O)(=O)N1C[C@H]2CON(C)[C@H]2C[C@H]1c1cccc(N2CCOCC2)c1 | 3.4 | -2.7 | 1.7 | 24.0 | -1.9 | 0.0 | nt
COc1cc(/C=C/c2cc(OC(C)=O)c3ccccc3n2)c(OC(C)=O)c([N+](=O)[O-])c1 | -10.1 | -4.6 | 36.9* | 4.1 | -15.2 | -1.1 | 23.6
CC1=C(C(=O)N(C(C)C)C(C)C)CC(CC(=O)NCc2ccco2)C(=O)N1Cc1ccc(C(C)(C)C)cc1 (stereo not drawn) | 2.9 | 0.8 | 0.9 | 10.1 | -2.9 | -11.9 | nt
SMILES | SUMO1 PPI mod | CSN deneddyl inh | MT1-MMP act inh | SKN-1 block | Rpn11 block | DNMT1 block | MT1-MMP conf
C[n+]1ccc(/C=C/c2ccccc2O)c2ccccc21 | -35.0 | -14.8 | -6.0 | 4.3 | -1.5 | 3.9 | nt
CC1(C(=O)NS(=O)(=O)c2ccccc2OC(F)(F)F)CCN1C(=O)Cc1ccccc1 (stereo not drawn) | 0.5 | 1.7 | -2.6 | 25.1 | 0.0 | 2.2 | nt
CC(=O)Nc1cccc(-c2ccnc3c2CC(C(=O)NCCC(F)(F)F)O3)c1 (stereo not drawn) | 4.0 | 1.8 | 3.5 | 7.0 | -4.6 | 0.9 | nt
O=C1Nc2ccccc2-n2nnnc2C1N1CCc2ccccc2C1 (stereo not drawn) | 3.5 | -1.8 | 0.9 | 5.5 | nt | nt | nt
COC(=O)c1ccc2c(c1)C(C)(C)C(/C=C/c1ccc(OC)c(OC)c1OC)=[N+]2C | -0.1 | 5.9 | 50.7* | 45.9* | 8.1 | -0.7 | 19.9
C=C1N(C)c2cc([N+](=O)[O-])c(N)cc2C1(C)C | -22.7 | 1.4 | 36.4* | 2.5 | 2.8 | -3.8 | 13.4
CN1/C(=C\C(=O)CSc2cccc[n+]2[O-])C(C)(C)c2ccccc21 | -0.7 | 2.1 | 6.8 | 16.9 | 14.2 | 0.4 | nt
CCC(=O)N1CCC1(C)C(=O)Nc1ccc(F)cc1 (stereo not drawn) | 1.9 | 3.3 | 34.1* | 5.7 | -1.5 | 3.6 | -0.2
O=C(/C=C(\c1ccc(Cl)cc1)n1cncn1)c1ccc(Cl)cc1 | -26.2 | -0.7 | 31.5* | -4.7 | 0.8 | 7.6 | 28.5
CCN(c1ccccc1)S(=O)(=O)c1cccc(C(=O)N(C)CCOc2ccccc2)c1 | -35.0 | 4.4 | 3.1 | 0.4 | 0.3 | -18.4 | nt
COc1ccc(-c2nc3c(Cl)cc(C(F)(F)F)cn3c2Cc2ccsc2)cc1OC | -2.6 | -3.6 | 1.5 | 5.8 | nt | nt | nt
CCN(CC)c1ccc(C(=C2C=CC(=[N+](CC)CC)C=C2)c2ccc(N(CC)CC)cc2)cc1 | -58.3 | -1.7 | 143.1* | 3.2 | 3.0 | 13.9 | 126.3*
O=C(Cc1ccc(S(=O)(=O)N2CCCC2)s1)N1CCN(c2ccccc2)CC1 | 3.5 | -0.7 | 0.3 | 5.5 | 3.2 | 3.9 | nt
Cc1cc(=O)n2[nH]c(-c3ccc(F)cc3)cc2n1 | 1.9 | 2.8 | 4.4 | 22.2 | -3.7 | 2.3 | nt
COc1ccc(NC(=O)C2Cc3c(-c4ccc5c(c4)OCO5)ccnc3O2)cc1 (stereo not drawn) | 15.0 | 0.4 | -3.6 | 3.5 | -6.0 | -1.2 | nt
COc1ccccc1C(=O)NC(=S)/C=C1/N(C)c2ccccc2C1(C)C | -25.8 | 21.6 | 55.0* | 75.0 | 35.8 | -1.6 | 30.8

High-throughput results deposited in PubChem by Sanford-Burnham Center for Chemical Genomics.
